Experiment [1] in a line: inhibitors of TNFa-induced NFkB p65 translocation, primary screen, imaging, HUVEC, MLSMR starter and 10KST1 sets (AID 438;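 active = inhibition above 20% together with a positive visual image hit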;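 also: compound added about 3h40 before a 20 min TNFalpha stimulation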;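 as to inhibition: signal is the nuclear over cytoplasmic p65 intensity ratio per well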). The conditions noted are these: HUVEC TNFa-induced p65 nuclear translocation; cell count: measured here: nuclei count (cytotoxicity indicator), at 2.08 µM; inhibition: at 2 µM, stronger effect = higher value, 0% TNFa-plus-vehicle, 100% no-TNFa wells.
Experiment [2] is described as follows: endothelial E-selectin expression blockers – imaging, HUVEC, immunofluorescence, MLSMR starter and 10KST1 sets, primary screen (AID 487;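 active = visually confirmed hit in the image check and inhibition above 20%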;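 as to inhibition: signal is fraction of cell area covered by stained E-selectin grains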;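 as to nuclei count: 100% = median nuclei count of all wells on the same plate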). The conditions noted are these: HUVEC TNFalpha-induced E-selectin immunofluorescence imaging, at 2 µM; inhibition: stronger effect = higher value; nuclei count: measured here: cell number, toxicity.
A short description of experiment [3]: Primary imaging screen for DUSP6 inhibitors that restore phospho-Erk in transfected HeLa cells, chemical complementation (AID 609).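 As to inhibition: phospho-Erk level distribution per well compared with pooled transfected vehicle control wells.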 The conditions noted are these: HeLa MKP-3 transfected, phospho-Erk imaging KS statistic, at 10 µM, cells stimulated with TPA for 15 min.
The target in experiment [4] is Dual specificity protein phosphatase 6 (Homo sapiens) (UniProt Q16828). The experiment is described as above. The conditions noted are these: HeLa MKP-3 transfected, phospho-Erk imaging KS statistic; at 10 µM; stronger effect = higher value; cells stimulated with TPA for 15 min.
Experiment [5] addresses Voltage-gated potassium channel subunit beta-2 (Rattus norvegicus) (UniProt P62483). Briefly: inhibitors of rat Kvbeta2 reductase activity – biochemical, NADPH fluorescence, primary screen (AID 622;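 active = fluorescence slope higher than the sample average by over 3 SD, cut at about -0.22 in these data, passing the limit was not always enough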;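 also: slope of raw intensity against log time taken from 70 to 1610 s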). The note with it: recombinant KvBeta, 4-cyanobenzaldehyde reduction, at 10 µM, stronger effect = higher value.
Experiment [6] shares this target. In words: enhancers of rat Kvbeta2 NADPH turnover – biochemical, NADPH fluorescence, primary screen (AID 623;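 active = NADPH fluorescence slope more negative than the mean of all samples by about 3 SD, 99.7% confidence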;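 also: fluorescence intensity change per second fitted from 20 to 320 s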). The conditions noted are these: Recombinant KvBeta, NADPH fluorescence decrease slope, 10 min; at 10 µM; stronger effect = lower value.
For experiment [7], the target named is Alpha-2C adrenergic receptor (Homo sapiens) (UniProt P18825). In words: compounds altering alpha2C-coupled GIRK flux – cell-based, HEK293 alpha2C/GIRK1/2, thallium flux, primary screen (AID 624;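 active = fluorescence slope after compound addition differing from the mean of all screened samples at 99.7% confidence, in either direction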;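 also: slope of fluorescence ratio to pre-addition baseline per second over 15 to 24 s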). The note with it: thallium flux BTC fluorescence, at 10 µM, actives lie on both sides.
The nature of experiment [8]: inhibitors of larval lipid processing in zebrafish, primary screen, whole organism, PED6 fluorescence, gall bladder and intestine (AID 686;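 active = a full or partial loss of lipid-probe fluorescence in the fish gall bladder, intestine or both, judged by eye; inactive = no fluorescence loss, or compound toxic to the fish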;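 also: larvae 5 to 7 days old with five fish per well; signal comes from phospholipase A2 cleavage of quenched PED6 carried via bile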). The note with it: Zebrafish larvae PED6 lipid processing, fluorescence scoring; screened at 20 µM (by protocol). In a few lines: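 System: live zebrafish larvae aged 5-7 days, whole organism; measure: graded gall bladder and intestinal fluorescence inhibition per well; incubation: overnight exposure; reagent: ingested quenched lipid PED6 at 100 nM; signal: By-eye fluorescence microscopy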

A short description of experiment [9]: loss of swimming-algae plug formation – whole organism, Chlamydomonas reinhardtii, WT vs cilia-less mutant, absorbance, 96-well, primary screen (AID 463189;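 active = inhibition at or above 50% relative to wild type and mutant plate controls; inactive = inhibition below 50%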;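 also: 0% = wild type cc124 cells in DMSO and 100% = ciliumless bld1 mutant cells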). The note with it: Chlamydomonas reinhardtii gravitaxis, OD600 absorbance, 2 days; at 10 µM; stronger effect = higher value.
Where [10] appears, read: measured here: cell density z-score.
Where [11] appears, read: measured here: nuclear c-Myc green intensity z-score.
[12] abbreviates: measured here: nuclear pErk red intensity z-score, stronger effect = higher value.

Activity calls are given as the source filed them.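 The calls were made as follows, unless noted: active = compounds giving at least 50% inhibition in the cell-based MKP-3 phosphatase rescue imaging test; inactive = the rest.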

Chain of Voltage-gated potassium channel subunit beta-2 (Rattus norvegicus) (P62483 whole entry, looked up): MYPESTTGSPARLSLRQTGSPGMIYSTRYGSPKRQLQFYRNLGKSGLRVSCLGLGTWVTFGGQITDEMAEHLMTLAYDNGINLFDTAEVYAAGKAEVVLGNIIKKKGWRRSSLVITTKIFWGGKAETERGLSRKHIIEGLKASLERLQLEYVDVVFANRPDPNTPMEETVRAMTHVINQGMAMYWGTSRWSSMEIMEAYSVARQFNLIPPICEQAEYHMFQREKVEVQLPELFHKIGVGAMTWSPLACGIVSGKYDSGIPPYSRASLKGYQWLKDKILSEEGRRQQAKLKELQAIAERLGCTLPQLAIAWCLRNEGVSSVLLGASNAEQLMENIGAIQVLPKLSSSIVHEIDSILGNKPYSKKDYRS
Chain of Alpha-2C adrenergic receptor (Homo sapiens) (P18825 whole entry, looked up): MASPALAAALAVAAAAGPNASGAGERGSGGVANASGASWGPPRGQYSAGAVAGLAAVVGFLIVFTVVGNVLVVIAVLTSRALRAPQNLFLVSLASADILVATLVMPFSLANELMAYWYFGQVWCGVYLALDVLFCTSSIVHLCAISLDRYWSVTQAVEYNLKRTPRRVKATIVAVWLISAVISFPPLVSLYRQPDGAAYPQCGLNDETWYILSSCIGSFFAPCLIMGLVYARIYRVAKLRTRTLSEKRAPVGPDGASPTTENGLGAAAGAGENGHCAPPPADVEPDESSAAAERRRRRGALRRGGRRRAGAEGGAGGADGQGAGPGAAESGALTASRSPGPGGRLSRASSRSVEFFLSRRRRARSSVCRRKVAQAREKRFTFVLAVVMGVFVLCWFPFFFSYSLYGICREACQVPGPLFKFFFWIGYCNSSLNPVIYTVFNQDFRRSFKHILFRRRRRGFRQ
Chain of Dual specificity protein phosphatase 6 (Homo sapiens) (Q16828 whole entry, looked up): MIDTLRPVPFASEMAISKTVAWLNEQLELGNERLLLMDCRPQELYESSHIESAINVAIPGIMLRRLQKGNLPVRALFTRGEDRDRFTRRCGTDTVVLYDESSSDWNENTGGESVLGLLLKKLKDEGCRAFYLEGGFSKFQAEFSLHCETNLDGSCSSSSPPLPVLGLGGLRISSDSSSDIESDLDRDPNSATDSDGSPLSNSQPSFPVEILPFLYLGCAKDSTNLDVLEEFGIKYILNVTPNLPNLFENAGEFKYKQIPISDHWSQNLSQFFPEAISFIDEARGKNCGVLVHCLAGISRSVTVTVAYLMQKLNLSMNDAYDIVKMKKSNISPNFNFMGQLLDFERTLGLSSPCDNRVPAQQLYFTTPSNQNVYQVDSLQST

Take `CCOC(=O)c1[nH]c2ccc(OC)cc2c1NC(=O)CN1CCN(c2ccccn2)CC1`: in experiment [1], the cell count worked out at 551. For the same compound, the inhibition (commonly the relative decrease from the control value, in per cent) in [1] was -8.8% (inactive); in experiment [2], -2.8% (inactive); in [4], -14% (inactive); in [9], -9.68% (inactive). Besides, the nuclei count in experiment [2] was 157%. For the same compound, the z-score was -0.126 in experiment [3] (setting [10]), 0.554 in experiment [3] (setting [11]) and 1.04 in experiment [3] (setting [12]). Further, the fluorescence slope in experiment [5] was -0.16 (inactive). In experiment [6], the NADPH fluorescence slope was 2.2e-06 (inactive). The slope in experiment [7] is 0.00466 (inactive). Besides, in experiment [8], the call was inactive.

With `CCOC(=O)c1c(SC)nc(SC)c2c1CCC2`, the cell count in experiment [1] turned out to be 648. For the same compound, the inhibition in experiment [1] was -8.1% (inactive); in experiment [2] it was -63.6% (inactive); in experiment [4], -5.62% (inactive); in experiment [9] it was -10% (inactive). In experiment [2], this compound registered a nuclei count of 182%. Also, the results for the z-score in experiment [3] (setting [10]), in experiment [3] (setting [11]) and in [3] (setting [12]) were 0.267, 0.0457 and 1.4, respectively. In experiment [5], the fluorescence slope is -0.394 (inactive). Also, the NADPH fluorescence slope in experiment [6] was -4.6e-05 (inactive). Further, in [7], the slope is 0.00956 (inactive). Besides, the outcome in experiment [8] was inactive.

For the compound `CC1CC(C(F)(F)F)n2ncnc2N1` (stereo not given), the cell count in [1] was 503. The inhibition in experiment [1] was -3.5% (inactive); in experiment [2], -41.5% (inactive); in experiment [4], 13.2% (inactive); in experiment [9], 39.7% (inactive). This compound gave a nuclei count in [2] of 134%. The values for the z-score in experiment [3] (setting [10]), in experiment [3] (setting [11]) and in experiment [3] (setting [12]) were -0.241, 0.0915 and -0.288, respectively. In addition, the fluorescence slope in [5] was -0.523 (inactive). Moreover, the NADPH fluorescence slope in experiment [6] was -4.4e-05 (inactive). In addition, in experiment [7], the slope was 0.00582 (inactive). Besides, the call in experiment [8] was inactive.

Turning to `CCOc1cccc(-c2nnc3sc(C4CCCCC4)nn23)c1`, the cell count in experiment [1] is 683. In addition, the inhibition in [1] is 1.1% (inactive); in experiment [2], 16.2% (inactive); in experiment [4] it was 15.5% (inactive); in [9] it was 36.1% (inactive). The nuclei count in experiment [2] stood at 160%. Besides, the values for the z-score in [3] (setting [10]), in [3] (setting [11]) and in [3] (setting [12]) were 1.83, -1.11 and -1.63, respectively. In [5], the fluorescence slope was -0.446 (inactive). Also, the NADPH fluorescence slope in [6] is -0.000139 (inactive). Further, the slope in experiment [7] was 0.00527 (inactive). Further, the outcome in experiment [8] was “inactive; toxic”.

`C=CCNc1nc(-c2ccc(O)c(C(N)=O)c2)cs1`: the cell count in [1] is 651. For the same compound, the inhibition in experiment [1] was -7.7% (inactive); in [2] it was -37.4% (inactive); in experiment [4], 7.48% (inactive); in experiment [9], 22.9% (inactive). The same compound yielded a nuclei count in experiment [2] of 154%. The z-score in [3] (setting [10]) was 1.4; in experiment [3] (setting [11]) it was -1.92; in experiment [3] (setting [12]) it was 0.332. In addition, the fluorescence slope in experiment [5] was -0.465 (inactive). For the same compound, in experiment [6], the NADPH fluorescence slope is -0.000295 (inactive). Besides, in [7], the slope is 0.00459 (inactive). For the same compound, the call in experiment [8] was inactive.

Regarding `O=C(CC(c1ccccc1)c1ccco1)N1CCOCC1` (stereo not given), the cell count in experiment [1] was found to be 294. The inhibition in experiment [1] was -28.3% (inactive); in experiment [2] it was -96.2% (inactive); in experiment [4], 14% (inactive); in experiment [9] it was -5.11% (inactive). For the same compound, the nuclei count in experiment [2] turned out to be 84.1%. Besides, the z-score in experiment [3] (setting [10]) is -0.599; in experiment [3] (setting [11]) it was 0.143; in experiment [3] (setting [12]) it was -0.229. Further, the fluorescence slope in [5] was -0.429 (inactive). Also, the NADPH fluorescence slope in [6] is -4.9e-05 (inactive). In addition, the slope in [7] was 0.00649 (inactive). In addition, in experiment [8], the call was inactive.

With `Cc1cccc2c1NC(C)CC2C` (stereo not given), the cell count in experiment [1] stood at 424. Further, the inhibition in experiment [1] is -23.2% (inactive); in [2], -291% (inactive); in experiment [4], 7.7% (inactive); in experiment [9], 5.59% (inactive). Besides, in experiment [2], the nuclei count was 187%. The z-score in experiment [3] (setting [10]) is 1.31; in [3] (setting [11]), -0.632; in [3] (setting [12]), -0.589. The fluorescence slope in [5] was -0.292 (inactive). In addition, in experiment [6], the NADPH fluorescence slope was -6.6e-06 (inactive). In addition, the slope in experiment [7] was 0.00419 (inactive). In addition, the outcome in experiment [8] is “active; weak signal in gallbladder and intestine”.

Consider `O=C(O)C1CC=CCC1C(=O)N1CCN(c2nc(-c3ccccc3)c3ccccc3n2)CC1` (stereo not given), for which the cell count in experiment [1] was determined as 373. Also, the inhibition in [1] was -16.9% (inactive); in experiment [2], -48.5% (inactive); in experiment [4] it was -5.26% (inactive); in experiment [9], 28.5% (inactive). The compound further returned a nuclei count in experiment [2] of 165%. Besides, the z-score in [3] (setting [10]) was -1.19; in experiment [3] (setting [11]), 1.08; in experiment [3] (setting [12]) it was 0.0489. In addition, the fluorescence slope in [5] was -0.305 (inactive). In addition, the NADPH fluorescence slope in [6] was -7.9e-05 (inactive). The slope in [7] is 0.00497 (inactive). Besides, the compound was called inactive in experiment [8].

As to `COc1ccc2c(c1)nc(N)n2Cc1ccccc1`, in [1], the cell count stood at 570. Further, the inhibition was -4.4% (inactive) in experiment [1], 15% (inactive) in experiment [2], 15.8% (inactive) in [4] and 12.8% (inactive) in experiment [9]. The nuclei count in [2] amounted to 168%. Besides, the z-score in experiment [3] (setting [10]) was 2.35; in experiment [3] (setting [11]), -1.31; in [3] (setting [12]), 1.13. In [5], the fluorescence slope is -0.388 (inactive). For the same compound, the NADPH fluorescence slope in [6] is -2.5e-05 (inactive). Besides, the slope in [7] was 0.004 (inactive). Besides, the outcome in experiment [8] was inactive.

With `CN1C(=O)CC(N2CCN(c3ccc(Cl)c(Cl)c3)CC2)C1=O` (stereo not given), the cell count in [1] was 379. The inhibition in [1] is -3.9% (inactive); in experiment [2] it was -80.8% (inactive); in experiment [4], 5.65% (inactive); in [9] it was 0.241% (inactive). In addition, the nuclei count in experiment [2] amounted to 94.7%. In addition, the z-score in experiment [3] (setting [10]) was -1.07; in experiment [3] (setting [11]) it was 0.418; in experiment [3] (setting [12]) it was -1.7. The fluorescence slope in experiment [5] was -0.541 (inactive). For the same compound, the NADPH fluorescence slope in experiment [6] was -7.5e-05 (inactive). For the same compound, the slope in experiment [7] was 0.00484 (inactive). The compound was classed as inactive in experiment [8].
